Screening results as filed in PubChem BioAssay.
CXCR6 block: inhibitors of human CXCR6 receptor. O00574. CHO-K1 PathHunter CXCR6 beta-arrestin, luminescence. inhibition, % at 20 µM. 360,000 compounds, 0.36% hits; in the data active = inhibition above about 34%, passing the limit was not always enough;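 also: antagonist mode with CXCL16 agonist at 10 nM final; 0% = 10 nM CXCL16 with DMSO and 100% = unstimulated wells without agonist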
CCR6 antag: antagonists of human CCR6 receptor; P51684; CHO-K1 CCR6 PathHunter beta-arrestin, luminescence, CCL20-stimulated; inhibition, % at 20 µM; 340,000 compounds, 0.49% hits;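 active = compounds whose inhibition of the agonist-driven luminescence signal at 20 µM reaches about 50%, limit read from the data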;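 also: cells stimulated with CCL20 at 14 nM final; plate controls were DMSO with CCL20 for no effect and DMSO without agonist for full effect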
APJ agonist: APJ receptor agonism; P35414; CHO-K1 APJ PathHunter beta-arrestin, luminescence; 0% DMSO wells, 100% apelin; activation, % at 20 µM; 330,000 compounds, 0.11% hits; AID 2520;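 active = activation more than six SD over the plate average, tested at 20 µM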;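 also: 0% = DMSO alone and 100% = apelin-13 at 10 nM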
Target sequence (P35414 whole entry, looked up): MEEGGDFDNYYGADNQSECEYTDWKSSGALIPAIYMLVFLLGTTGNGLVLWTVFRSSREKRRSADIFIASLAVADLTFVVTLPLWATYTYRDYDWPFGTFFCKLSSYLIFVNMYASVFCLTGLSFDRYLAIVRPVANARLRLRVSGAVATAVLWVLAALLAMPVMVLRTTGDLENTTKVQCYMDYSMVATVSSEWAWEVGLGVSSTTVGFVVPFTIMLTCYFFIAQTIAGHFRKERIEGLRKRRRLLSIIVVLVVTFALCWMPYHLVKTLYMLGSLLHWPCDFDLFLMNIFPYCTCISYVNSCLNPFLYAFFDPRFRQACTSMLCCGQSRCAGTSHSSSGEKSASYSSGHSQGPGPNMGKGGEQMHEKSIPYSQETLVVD
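Assay system – PathHunter CHO-K1 APJ (AGTRL-1) beta-arrestin reporter cells · Compound – one dose, 20 µM compound, 1% DMSO · Timing – compound 90 min 25 °C, reagent 1 h · Measured by – luminescence from split beta-galactosidase complementation, Galacton Star/Emerald II substrate · Measure – beta-arrestin recruitment to APJ as agonist activity, luminescent signal · Benchmarks – DMSO vs Apelin-13 10 nM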
EBI2 block: blocks human EBI2 receptor beta-arrestin signaling; P32249; EBI2 beta-arrestin recruitment, luminescence, 7a,25-OHC stimulated; inhibition, % at 5 µM; 360,000 compounds, 0.81% hits; in the data active = inhibition above about 38%;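 also: enzyme fragment complementation signal reports receptor beta-arrestin coupling in cells; 0% = agonist plus DMSO wells and 100% = wells without agonist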
APJ antagonist: antagonists of human APJ apelin receptor | CHO-K1 APJ beta-arrestin complementation, luminescence | inhibition, % at 20 µM | 330,000 compounds, 0.32% hits;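 active = inhibition above about 40% at 20 µM, limit read from the data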;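 also: cells challenged with 10 nM apelin-13 agonist together with compound; plate controls were apelin-13 plus DMSO wells for no effect and DMSO wells lacking apelin-13 for full effect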
EBI2 antag conf: EBI2 (human) antagonism, single concentration confirmation | shares compounds with EBI2 block | EBI2 beta-arrestin luminescence, 7a,25-OHC antagonism | inhibition, % at 5 µM | 2,400 compounds, 29% hits | AID 651997;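 active = inhibition of at least 50%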
EBI2 agonist: counter-screen for EBI2 antagonists: EBI2 agonist activity; EBI2-expressing cells, agonist mode, luminescence, 60 min; 0% vehicle, 100% 7α,25-dihydroxycholesterol control; 2,400 tested, under 10 active; shares compounds with EBI2 block; activation, % at 5 µM;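 active = activation of at least 50%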
bGal cs: beta-galactosidase inhibition counter-screen. 2,400 compounds, 1% hits. inhibition, % at 5 µM. shares compounds with EBI2 block. purified beta-galactosidase, luminescent Galacton Star, 15 min;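 active = replicate-average signal at least 3 plate SD below neutral wells, shown as high inhibition, flagging enzyme-inhibiting false positives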;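 also: 0% = DMSO wells with enzyme and 100% = wells lacking enzyme; higher means stronger loss of beta-gal luminescence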
The depositor's hits bear a star; · = not tested or not shown; ! = not active in a repeat. A selection: hits, their analogues and other compounds. The true share with any hit is near 1.5%.

SMILES	CXCR6 block	CCR6 antag	APJ agonist	EBI2 block	APJ antagonist	EBI2 antag conf	EBI2 agonist	bGal cs
O=S(=O)(c1ccc(NC(=S)Nc2ccc(OC(F)F)cc2)cc1)N1CCOCC1	6	12	-1	49*	-6	45	0	-3
CN(C)S(=O)(=O)c1ccc(SCC(=O)N2CC(=O)Nc3ccccc32)nc1	-4	5	-2	-7	0	·	·	·
CC(C)=CCC[C@H](C)C[C@@H]1Cc2[nH][nH]c(=O)c2[C@@H](c2ccc(F)cc2)O1	-8	·	·	1	·	·	·	·
CC1(c2nnc(-c3ccc(F)cc3)o2)CC(c2c(Cl)cccc2Cl)=NO1 (stereo unspecified)	0	12	-4	50*	13	49	0	4
O=C(Nc1cccc(C(F)(F)F)c1)N1CCC(c2nc(-c3ccc(F)cc3)no2)CC1	-22	-3	-3	43*	-30	6	-1	-11
CN(C)C(=O)c1ccc(NC(=O)c2cccc(S(=O)(=O)N3CCN(Cc4ccccc4)CC3)c2)cc1	-5	2	·	-23	·	·	·	·
Cc1cc(C)cc(NC(=O)Nc2ccc3c(c2)N(C)C(=O)CS3)c1	-12	-21	1	38*	2	48	-1	-19
COc1ccc(CCCNC(=O)C2CCC(=O)N(Cc3ccc(Cl)cc3)C2)cc1 (stereo unspecified)	2	11	-2	49*	-25	24	0	9
CN1C2C=C3C(C#N)=C(N)C(C#N)(C#N)C(c4ccc(Br)cc4)C3C1CC2 (stereo unspecified)	24	38	-7	51*	14	59*	1	4
COc1ccc(-c2c3c(nc4sc5c(=O)[nH]c(C)nc5c24)CCC3)cc1	5	-4	-2	3	6	·	·	·
O=C(COc1ccc(Br)cc1)N/N=C1/SCC(=O)N1Cc1ccccc1	-11	0	1	49*	6	12	1	5
CCC(=O)NC(=S)Nc1ccc(N2CCN(C(=O)c3ccc(Cl)cc3)CC2)cc1	-3	8	-2	43*	1	11	0	-11
CSCCC(NS(=O)(=O)c1ccc(C)cc1C)C(=O)Nc1cccnc1 (stereo unspecified)	-3	5	-4	-1	2	·	·	·
Cc1ccc(C)c(S(=O)(=O)N2CCN(C(=O)CNC(=O)c3ccc4ccccc4c3)CC2)c1	8	12	0	63*	7	50	1	3
CCOC(=O)CN(C(=O)CSc1nnc(CNc2ccc(F)cc2)n1C)c1ccccc1	-3	8	-7	15	-16	·	·	·
C=CCNC(=O)c1cc2cc(Cl)ccc2nc1N	-15	·	·	-6	·	·	·	·
O=C(CCC(=O)N/N=C/c1ccco1)N/N=C/c1ccco1	2	-6	0	-9	4	·	·	·
CCOC(=O)/C=C/C(=O)OCC(=O)N1CCN(C(=O)c2ccco2)CC1	-6	0	12	-2	5	·	·	·
COc1ccccc1N1CCN(C(=O)c2cc(-c3cccc(Cl)c3)on2)CC1	1	-4	-5	72*	-4	34	-2	-10
CN(C)S(=O)(=O)c1ccc(C(=O)NCCSc2ccc(Br)cc2)cc1	6	22	-2	65*	12	47	1	2
Cc1ccc(C(=O)C2CCN(C(=O)c3ccc(C)cc3)CC2)cc1	-1	9	-1	57*	8	32	0	-14
O=[N+]([O-])c1cc(-c2cnc3ccccc3n2)ccc1Oc1ccc(Br)cc1	4	13	2	46*	-11	42	0	3
O=C(NCCCn1ccnc1)c1sc2cc([N+](=O)[O-])ccc2c1Cl	-10	·	·	-23	·	·	·	·
CCc1ccc(OCC(=O)NNC(=O)CSc2ncnc3sc(C)c(C)c23)cc1	-2	2	-2	70*	9	35	2	3
S=c1[nH]nc(-c2cc(-c3ccccc3)n[nH]2)n1/N=C/C(Br)=C/c1ccccc1	4	13	-2	52*	3	48	0	8
SMILES	CXCR6 block	CCR6 antag	APJ agonist	EBI2 block	APJ antagonist	EBI2 antag conf	EBI2 agonist	bGal cs
CCCOc1ccc(Oc2nc(-c3ccncc3)nc3ccccc23)cc1	2	16	-1	50*	-1	-1	-1	-13
Cc1cc(OCC(=O)N(C)C2CCCCC2)cc(C)c1Cl	-6	11	-2	79*	-4	43	0	5
Clc1ccc(Nc2ccc(NCc3ccccc3)nn2)cc1	-4	0	-1	63*	-2	45	-1	-8
COc1ccc(-n2nnc3c(SCC(=O)N4CCCc5ccccc54)ncnc32)cc1	-1	11	-3	42*	-3	4	1	6
O=C(Nc1ccc(Cl)c(C(F)(F)F)c1)C1Cc2c(-c3ccc4c(c3)OCO4)ccnc2O1 (stereo unspecified)	1	·	·	1	·	·	·	·
COc1cccc(CN2CCN(C(=O)c3ccc(-c4ccccc4)cc3)CC2)c1	13	-5	-2	78*	-7	45	1	9
O=C(Nc1ccccc1)c1ccc2nc(-c3ccco3)c(-c3ccco3)nc2c1	9	27	-2	8	-7	·	·	·
O=C1c2cccc3c([N+](=O)[O-])ccc(c23)C(=O)N1CCc1ccccn1	-10	-8	1	75*	-68	41	0	8
C[C@H]1Cn2cnc(C(=O)Nc3ccccc3)c2C(=O)N1	2	·	·	-11	·	·	·	·
Cc1cccc(Oc2ncnc3oc(-c4ccccc4)cc23)c1C	-9	-7	-1	67*	-1	47	1	9
COc1ccc(C(=O)/C=C/c2ccc(C)cc2)c(OC(=O)c2ccc([N+](=O)[O-])cc2)c1	-6	14	0	82*	13	28	-1	-13
C[C@H](CO)N1C[C@H](C)[C@@H](CN(C)Cc2ccc(Cl)c(Cl)c2)OCc2cnnn2CCCC1=O	8	·	·	-2	·	·	·	·
Brc1ccc(NCc2cccc3ccccc23)nc1	-3	15	-5	-1	-12	·	·	·
Cc1ccc(OCC(=O)NNC(=O)C2CCN(c3ncnc4sc(C)c(C)c34)CC2)cc1	-16	1	4	44	12	·	·	·
Cc1cn([C@H]2C[C@H](O)[C@@H](/C=C/C(=O)NCc3ccco3)O2)c(=O)[nH]c1=O	-6	·	·	-11	·	·	·	·
